Experimental findings from ChEMBL document CHEMBL3425494, “Design, synthesis, and antitumor evaluation of novel histone deacetylase inhibitors equipped with a phenylsulfonylfuroxan module as a nitric oxide donor” (J Med Chem, 2015) are described below.

Data set [1] deals with Histone deacetylase 1 (Homo sapiens) (UniProt Q13547). Particulars: MV4-11, 12.5 to 200 nM.
Data set [2] is described as follows: Cytotoxicity against human 3AO cells assessed as growth inhibition after 48 hrs by MTT assay. In kind it is functional, cell-based. In general terms: Formazan colour is commonly taken as a measure of viable cells.
In a further data set the test system is HeLa. The data set can be described thus: Cytotoxicity against human HeLa cells assessed as growth inhibition after 48 hrs by MTT assay. The format is functional, cell-based.
Data set [3] relates to HEL. The data set can be described thus: Induction of apoptosis in human HEL cells after 24 hrs by 7-AAD-annexin-V/propidium iodide staining-based flow cytometric analysis. The format is functional, cell-based. The procedure, abridged: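 HEL cells (1 × 10⁵/well) grown 24 h, then treated 24 h at 0.5, 1 or 2 µM in fresh medium; 0.1% DMSO control. Cells collected, washed with cold PBS, stained in binding buffer with 7-AAD and propidium iodide (PE-Annexin V kit) 15 min at 25 °C in the dark; apoptotic fraction by flow cytometry.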
(In flow cytometry, cells or beads pass a laser one at a time.)

For data set [4], the system named is HEL. Put plainly: Antitumor activity against human HEL cells xenografted in po dosed BALB/c-nu mouse administered for 21 days measured every 3 days during compound dosing. In kind it is functional, organism-based. The method, boiled down:
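Subcutaneous HEL xenograft in right flank of male athymic nude mice, 6 per group, dosing started at ~100 mm³. Oral administration at 100 or 120 mg/kg/day for 21 consecutive days; controls given PBS containing DMSO. Tumors measured by caliper every 3 days (V = ab²/2); tumors weighed after sacrifice; mean ± SD.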
On the technique in general: Xenograft models place foreign cells or tissue in a host animal.

In data set [5] the test system is HEL. Put plainly: animal or person. In kind it is functional, Homo sapiens. To be noted: Mus musculus, po, read-out: TGI.
For data set [6], the system named is HEL. The data set can be described thus: Cell cycle arrest in human HEL cells assessed as accumulation at S phase at 0.5 uM after 48 hrs by propidium iodide staining-based flow cytometric analysis (reference value: 46.88%). The format is functional.
Data set [7] deals with T1, Protein deacetylase HDAC6 (Homo sapiens) (UniProt Q9UBN7).
T1 sequence (whole entry): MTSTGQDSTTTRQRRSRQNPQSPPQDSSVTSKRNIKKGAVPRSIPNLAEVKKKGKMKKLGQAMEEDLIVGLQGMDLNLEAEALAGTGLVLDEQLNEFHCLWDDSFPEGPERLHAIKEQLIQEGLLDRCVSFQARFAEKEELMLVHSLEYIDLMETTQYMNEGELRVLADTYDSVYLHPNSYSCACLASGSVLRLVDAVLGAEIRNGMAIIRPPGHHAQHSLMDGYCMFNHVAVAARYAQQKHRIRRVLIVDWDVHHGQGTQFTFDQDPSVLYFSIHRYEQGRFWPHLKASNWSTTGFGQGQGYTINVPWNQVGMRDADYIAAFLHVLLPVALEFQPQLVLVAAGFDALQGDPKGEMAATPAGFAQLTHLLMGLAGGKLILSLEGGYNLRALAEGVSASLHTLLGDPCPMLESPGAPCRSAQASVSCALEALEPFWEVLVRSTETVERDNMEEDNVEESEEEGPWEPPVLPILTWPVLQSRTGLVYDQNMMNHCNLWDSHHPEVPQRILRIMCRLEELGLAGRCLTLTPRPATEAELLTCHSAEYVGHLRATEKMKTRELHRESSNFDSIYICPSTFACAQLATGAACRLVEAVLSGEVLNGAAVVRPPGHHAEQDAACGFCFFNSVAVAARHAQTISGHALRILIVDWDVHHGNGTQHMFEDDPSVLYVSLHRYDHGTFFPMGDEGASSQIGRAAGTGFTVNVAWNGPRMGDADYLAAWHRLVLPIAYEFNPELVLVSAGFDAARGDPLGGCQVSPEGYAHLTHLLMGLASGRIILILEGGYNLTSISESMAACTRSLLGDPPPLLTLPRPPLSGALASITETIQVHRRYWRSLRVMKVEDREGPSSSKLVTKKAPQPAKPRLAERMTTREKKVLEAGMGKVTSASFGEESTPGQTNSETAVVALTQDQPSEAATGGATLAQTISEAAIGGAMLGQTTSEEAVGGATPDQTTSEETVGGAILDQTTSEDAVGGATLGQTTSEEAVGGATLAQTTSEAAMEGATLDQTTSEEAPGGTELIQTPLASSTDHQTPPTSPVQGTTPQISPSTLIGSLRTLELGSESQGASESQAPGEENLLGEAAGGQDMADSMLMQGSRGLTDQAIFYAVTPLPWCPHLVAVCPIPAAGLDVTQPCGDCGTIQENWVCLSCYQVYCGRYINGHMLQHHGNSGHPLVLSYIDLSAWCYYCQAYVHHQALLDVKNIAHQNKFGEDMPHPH
Particulars: MV4-11, 12.5 nM.

The next data set deals with HUVEC. Put plainly: Cytotoxicity against HUVEC assessed as growth inhibition after 48 hrs by MTT assay. The format is cell-based. To be noted: Homo sapiens.
Data set [8] has as its target Histone deacetylase 2 (Homo sapiens) (UniProt Q92769). To be noted: MV4-11, 12.5 to 200 nM.
In data set [9] the test system is HEL. The data set can be described thus: Cell cycle arrest in human HEL cells assessed as accumulation at G1 phase at 0.5 uM after 48 hrs by propidium iodide staining-based flow cytometric analysis (reference value: 47.87%). The format is functional.
The nature of data set [10]: Cytotoxicity against human U937 cells assessed as growth inhibition after 48 hrs by MTT assay. The format is functional, cell-based. To be noted: U-937, 48 h.
Data set [11] in a line: Cytotoxicity against human ES2 cells assessed as growth inhibition after 48 hrs by MTT assay. The format is functional, cell-based. To be noted: ES-2, 48 h.
The target in a further data set is Histone deacetylase 4 (Homo sapiens, UniProt P56524). The data set can be described thus: Inhibition of human recombinant HDAC4 expressed in baculovirus infected insect S9 cells using Ac-Leu-GlyLys(Tfa)-AMC as substrate after 30 mins by fluorescence assay.
A further data set relates to Mus musculus. The data set can be described thus: Toxicity in BALB/c-nu mouse xenografted with human HEL cells assessed as body weight loss at 120 mg/kg/day, po administered for 21 days measured everyday during compound dosing. Particulars: in vivo, 504 h. The format is organism-based. Also on record: route oral. The procedure, abridged:
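Male BALB/c-nu mice with s.c. HEL xenografts, 6 per group, given 120 mg/kg/day orally for 21 days; vehicle group received PBS containing DMSO. Body weight monitored regularly during treatment; mean ± SD.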

Data set [12] relates to HEL. Put plainly: Antitumor activity against human HEL cells xenografted in BALB/c-nu mouse assessed as decrease in tumor volume at 120 mg/kg/day, po administered for 21 days measured every 3 days during compound dosing relative to control. In kind it is functional.
Data set [13] concerns the target Histone deacetylase 2 (Homo sapiens) (UniProt Q92769). To be noted: HEL, 1 to 10 uM.

Calls of active or inactive are those of the source. The rule behind the calls is not given here.

Sequence of Histone deacetylase 2 (Homo sapiens) (Q92769 whole entry): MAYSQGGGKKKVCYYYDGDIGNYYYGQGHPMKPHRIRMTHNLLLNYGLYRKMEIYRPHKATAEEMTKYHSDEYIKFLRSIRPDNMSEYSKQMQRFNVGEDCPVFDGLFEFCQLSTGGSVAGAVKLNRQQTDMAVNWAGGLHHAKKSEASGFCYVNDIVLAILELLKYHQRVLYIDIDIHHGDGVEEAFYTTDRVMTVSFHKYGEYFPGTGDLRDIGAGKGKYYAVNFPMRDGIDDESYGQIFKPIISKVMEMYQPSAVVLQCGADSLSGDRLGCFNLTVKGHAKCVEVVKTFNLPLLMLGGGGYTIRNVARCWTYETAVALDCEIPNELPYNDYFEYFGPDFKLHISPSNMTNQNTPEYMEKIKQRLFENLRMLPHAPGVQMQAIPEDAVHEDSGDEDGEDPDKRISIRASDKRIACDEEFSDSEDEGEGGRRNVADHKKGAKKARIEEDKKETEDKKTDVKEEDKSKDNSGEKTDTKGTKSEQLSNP
Sequence of Histone deacetylase 4 (P56524 whole entry): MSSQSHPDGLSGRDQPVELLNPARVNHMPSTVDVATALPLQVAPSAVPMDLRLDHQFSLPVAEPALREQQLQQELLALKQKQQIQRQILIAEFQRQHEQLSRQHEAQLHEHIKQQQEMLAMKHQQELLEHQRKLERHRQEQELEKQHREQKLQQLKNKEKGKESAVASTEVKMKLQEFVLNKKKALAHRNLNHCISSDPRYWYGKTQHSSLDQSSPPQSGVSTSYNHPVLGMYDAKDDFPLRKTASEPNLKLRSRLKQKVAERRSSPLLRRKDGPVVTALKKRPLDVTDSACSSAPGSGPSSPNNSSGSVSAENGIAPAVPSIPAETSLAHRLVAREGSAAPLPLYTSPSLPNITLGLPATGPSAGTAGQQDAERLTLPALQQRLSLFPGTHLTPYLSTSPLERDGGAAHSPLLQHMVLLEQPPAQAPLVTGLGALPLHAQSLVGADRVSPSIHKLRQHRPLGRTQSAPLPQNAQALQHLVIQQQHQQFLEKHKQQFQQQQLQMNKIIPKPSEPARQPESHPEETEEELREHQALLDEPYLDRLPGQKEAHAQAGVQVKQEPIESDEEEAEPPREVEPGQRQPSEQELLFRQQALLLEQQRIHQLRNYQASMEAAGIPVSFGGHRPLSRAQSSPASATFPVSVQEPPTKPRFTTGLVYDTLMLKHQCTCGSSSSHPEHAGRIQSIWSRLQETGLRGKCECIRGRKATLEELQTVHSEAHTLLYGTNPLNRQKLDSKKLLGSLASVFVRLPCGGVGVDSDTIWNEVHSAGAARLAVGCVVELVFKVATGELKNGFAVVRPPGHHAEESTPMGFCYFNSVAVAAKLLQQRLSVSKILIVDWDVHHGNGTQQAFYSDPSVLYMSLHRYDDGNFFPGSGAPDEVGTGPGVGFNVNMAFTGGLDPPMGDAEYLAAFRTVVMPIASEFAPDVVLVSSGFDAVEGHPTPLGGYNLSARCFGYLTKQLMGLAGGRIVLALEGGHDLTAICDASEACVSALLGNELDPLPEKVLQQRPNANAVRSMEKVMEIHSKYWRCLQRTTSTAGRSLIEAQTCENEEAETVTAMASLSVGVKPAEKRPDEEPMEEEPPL
Sequence of Histone deacetylase 1 (Homo sapiens) (Q13547 whole entry): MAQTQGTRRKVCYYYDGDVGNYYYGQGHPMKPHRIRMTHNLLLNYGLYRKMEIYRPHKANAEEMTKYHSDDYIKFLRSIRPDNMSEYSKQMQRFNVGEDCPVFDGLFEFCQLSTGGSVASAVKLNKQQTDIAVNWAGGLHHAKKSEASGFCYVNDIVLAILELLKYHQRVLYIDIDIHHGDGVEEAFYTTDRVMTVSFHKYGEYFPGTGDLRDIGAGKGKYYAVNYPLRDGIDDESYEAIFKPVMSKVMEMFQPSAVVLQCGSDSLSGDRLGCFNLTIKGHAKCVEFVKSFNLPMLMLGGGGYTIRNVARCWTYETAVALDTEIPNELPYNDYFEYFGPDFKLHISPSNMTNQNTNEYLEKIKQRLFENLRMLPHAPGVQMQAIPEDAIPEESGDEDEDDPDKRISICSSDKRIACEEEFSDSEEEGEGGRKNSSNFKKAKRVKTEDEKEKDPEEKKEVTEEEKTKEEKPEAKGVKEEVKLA

The IC50 is the concentration at which inhibition is half-maximal. A word on the T/C: it is the result in the treated group divided by that in the control group, in per cent. As to `O=C(CCCCCOc1no[n+]([O-])c1S(=O)(=O)c1ccccc1)NO`, the inhibition result in data set [1], in data set [7], in data set [8] and in data set [13] was “Active” in each case. Also, the IC50 in data set [2] is 5840 nM; in the data set on HeLa, 1550 nM; in the data set with HUVEC it was 27100 nM; in data set [10], 3100 nM; in data set [11], 1390 nM; on Histone deacetylase 4 it was 30 nM. The Activity result in the data set with HEL [3] is “Dose-dependent effect”; with HEL [4], “Dose-dependent effect”; in the data set on HEL [6] it was 9.31%; in the data set with HEL [9], 90.24%; with Mus musculus it was “Non-toxic”. In addition, the inhibition in vivo at 120 mg/kg/day in the data set on HEL [5] was determined as 48%. Also, in the data set with HEL [12], the T/C is recorded as 39%.
